Cytotoxicity data for 95 molecules are collected here from ChEMBL document CHEMBL4513216, “Probing the Open Global Health Chemical Diversity Library for Multistage-Active Starting Points for Next-Generation Antimalarials” (ACS Infect Dis, 2020).

The nature of the data set: Toxicity liver stage against HepG2, at 10uM. The class given is cell-based. Details: test concentration 10 uM, cell line HepG2-A16-CD81EGFP. The note with it: human, HepG2-A16-CD81EGFP cells; read-out: INHIBITION
Summed up: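 Uninfected HepG2-A16-CD81EGFP cells, 3 × 10^3 per well, 1536-well, plated on prespotted compound at 10 μM final, parasite-free screening media added to match infected plates; puromycin 10 μM positive, DMSO 0.5% negative; run in parallel with 48 h PbLuc assay at 37 °C, 5% CO2; viability by CellTiter-Glo luminescence, normalized to controls.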
For `CCC(C)[C@H](N)c1nnc(SCC(=O)Nc2ccc(C)cc2C)o1` (stereo not given in full), the cytotoxicity at 10 µM is -3.32%. To `COc1cccc(CNc2ccc(F)c(Cl)c2)c1O` belongs 4.56%; to `O=C(NCC1CCCO1)C1CCN(Cc2nc(C3CC3)no2)CC1` (stereo not given), 1.11%; to `CCC1CCCCCN1C(=O)c1nnc2ccccc2c1N` (stereo not given), 7.85%.

For `c1ccc(CCCN2CC[C@H](c3nnc(-c4ccccc4)o3)C2)cc1`, the cytotoxicity at 10 µM amounted to 4.77%. For the molecule `CC(=O)c1cc2ncc(C(=O)NC3CC3)cc2[nH]1`, the cytotoxicity at 10 µM is -0.0253%. The figure for `CCOCCCNC(=O)c1cn(C(C)(C)C)c2ncccc12` is 2.05%; for `O=S(=O)(Nc1cnc(N2CCCC2)nc1)c1ccc(OC(F)(F)F)cc1` it is 2.41%. The figure for `O=C(NC1CC1)C1CCCN(c2cc(-n3cncn3)ncn2)C1` (stereo not given) is 10.1%.

For the molecule `CNC(=O)[C@@]12CCC3(CCN(S(C)(=O)=O)CC3)[C@@H]1CN(C(C)=O)C2`, the cytotoxicity at 10 µM was -2.07%. To `Cc1ccc(N2CC[C@H]3OCC[C@@]3(C(=O)N3CCCC3)C2)nn1` belongs 2.46%; to `O=C(Cn1cnc(-c2ccccc2)cc1=O)Nc1ccncc1`, 3.48%; to `CC(C)N1CCCCC1c1cncc(Cl)n1` (stereo not given), 8.41%.

Take `CC(NCC1(N(C)C)CCOCC1)c1ccc(SC(F)F)cc1` (stereo not given): the cytotoxicity at 10 µM is -0.79%. To `O=C(C1CCOc2ccccc21)N1CCOc2ccc(F)cc21` (stereo not given) belongs -7.54%; to `CC(C)n1nnnc1-c1ccc(NC(=O)CCC(F)(F)F)cc1F`, -2.5%. To `COc1cc(CNc2nc(C(F)(F)F)no2)cc(OC)c1OC` belongs 1.66%; to `Cc1cc(NC(=O)CCCn2ccnc2C)nc(C(C)C)n1`, -5.73%; to `Cc1cc(Nc2ccc3c(c2)CC(=O)N3)nc(C2CC2)n1`, 0.658%. On to `CCc1n[nH]c(C2CN(C(=O)COCC(F)(F)F)CCO2)n1` (stereo not given), for which the cytotoxicity at 10 µM was -3.48%. In the case of `CN(Cc1ccc(Br)o1)C(=O)Nc1cccnc1`, the cytotoxicity at 10 µM was -7.91%. With `O=C(NCc1ccccc1CN1CCC(O)CC1)Nc1ccccc1`, the cytotoxicity at 10 µM is 7.77%. To `O=C(NCc1ccc(F)cc1)NCC1(N2CCOCC2)CCSC1` (stereo not given) belongs 1.84%. The figure for `Cc1ccc(CN(C)C(=O)CN2CCCCC2Cn2cncn2)o1` (stereo not given) is 0.508%; for `CS(=O)(=O)CCNC1CCCN(Cc2noc(C3CC3)n2)C1` (stereo not given) it is -1.38%. To `Cc1ccc(CNc2ccccc2-n2ccc(C)n2)nc1` belongs 5.7%; to `CC(O)CN1CCN(C(=O)c2cnc(OC(C)C)c(Cl)c2)CC1` (stereo not given), -19.5%; to `NC(=O)NC(=O)CCN1CCC(C(=O)c2cc(F)ccc2F)CC1`, 9.69%. As to `CN(Cc1ccsc1)C(=O)Cn1c(CS(C)(=O)=O)nc2ccccc21`, the cytotoxicity at 10 µM is 6.96%. The figure for `CC1COc2ccccc2N1C(=O)c1ccc(=O)n(C)c1` (stereo not given) is -3.42%. To `OC1CCN(c2cnnc3ccccc23)CC1` belongs -0.561%. Turning to `CSCCC(NC(=O)c1ccc2ccccc2n1)C(=O)NC(C)C` (stereo not given), the cytotoxicity at 10 µM was found to be 9.3%. The figure for `O=C1CN(c2ccc(CNc3cncc(-n4cccn4)n3)cc2)CCN1` is -13.3%; for `COc1ccc(CS(=O)(=O)CC(=O)NCc2ccccc2F)cc1F` it is 3.33%; for `NC(=O)c1nc2c(s1)CCN(C(=O)Nc1ccccc1)CC2` it is 12.5%. The figure for `O=C([C@@H]1CCCO1)N1CCOCC2(CCN(Cc3cccnc3)C2)C1` (stereo not given in full) is -108%. To `CN1CCN(Cc2cnc3n2CCN(C(=O)c2ccccn2)C3)CC1` belongs -88.7%. Regarding `O=C(C1CCOCC1)N1CCN(CC2CC2)c2ncccc2C1`, the cytotoxicity at 10 µM is -107%. The figure for `Cc1ccc2c(n1)N(CCN(C)C)CCN(C(=O)c1ccsc1)C2` is -57.3%; for `O=C(c1ccccn1)N1CCC2(CC1)CN(c1cncnc1)C(=O)CO2` it is -67%.

As for `Cc1ccc(CN2CCN(C)c3ncccc3C2)o1`, the cytotoxicity at 10 µM was -79.6%. To `COCC(=O)N1C[C@@H]2OCCN(Cc3c(C)noc3C)[C@@H]2C1` belongs -0.722%; to `COc1ccc(C(=O)N2CCC(Oc3cccc(C)c3)(C(=O)O)CC2)o1`, 9.24%; to `Cc1cc(C)c2c(N3CCN(CCN4CCOCC4)CC3)ncnc2n1`, 3.04%. To `COCCN(C)C(C(=O)O)c1ccc2ccccc2c1` (stereo not given) belongs 3.54%. The figure for `FC(F)(F)c1ccnc(N2CCCC(N3CCOCC3)C2)c1` (stereo not given) is -24.7%. For the molecule `COCC(=O)NCc1cc2n(n1)CCCN(CCCC1CCCC1)C2`, the cytotoxicity at 10 µM was -5.01%.

For `CO[C@H]1CN(C(C)C)C[C@@H]1NC(=O)Nc1ccc(C(F)(F)F)cc1`, the cytotoxicity at 10 µM is 2.05%.

In the case of `O=C(CCc1cc2n(n1)CCCNC2)NCCCSC1CCCCC1`, the cytotoxicity at 10 µM was -5.52%.

On to `COc1ccccc1OC1(C(=O)O)CCN(c2ccccn2)CC1`, for which the cytotoxicity at 10 µM worked out at 4.52%. For the molecule `Fc1ccc(-n2cccn2)c(CN2CCCCC2CCn2ccnc2)c1` (stereo not given), the cytotoxicity at 10 µM is -11.3%. Take `CC(C)c1cc(N2CCC3(CCN(C)C3)C2)ncn1` (stereo not given): the cytotoxicity at 10 µM is -11.8%. The figure for `Cc1nc(CCNC2CCN(Cc3ccccc3)C2)sc1C` (stereo not given) is 12.3%. `COCCn1ccnc1C1CCCN(C(=O)c2cc(F)cc(F)c2)C1` (stereo not given): the cytotoxicity at 10 µM stood at 8.86%. In the case of `Cc1nc(O)cc(C2CCCN(C(=O)c3cccc(N(C)C)c3)C2)n1` (stereo not given), the cytotoxicity at 10 µM is -6.47%.

Turning to `COc1cccc([C@@H]2CN(C3CSCCSC3)C[C@H]2C(=O)O)c1`, the cytotoxicity at 10 µM stood at 2.95%. To `Cc1noc(CC2CCN(Cc3ccc(CCC(C)(C)O)cc3)CC2)n1` belongs -2.18%; to `Cn1cc(CN2CCC(CCC(=O)NCc3ccc(F)cc3)CC2)cn1`, -19.5%.

Regarding `Cc1n[nH]c(C)c1CCCN(C)Cc1c[nH]nc1-c1ccc(F)cc1`, the cytotoxicity at 10 µM stood at 3.45%. The figure for `Cc1nc(N2CCC3(CCCN(CCO)C3=O)C2)c2sccc2n1` (stereo not given) is -0.456%. As for `CCCc1nccn1-c1ccc(C(O)CN2CCOCC2)cc1` (stereo not given), the cytotoxicity at 10 µM stood at 3.43%. Take `CN(C)CC1(O)CCN(C(=O)c2cnc(CN3CCCC3)s2)C1` (stereo not given): the cytotoxicity at 10 µM came to 0.245%. To `CN(C)CCCn1ccc(-c2cccc(-c3cncnc3)c2)n1` belongs 2.51%; to `CCC(CO)N(Cc1ccccn1)C(=O)c1cccc(C#N)c1` (stereo not given), -3.67%.

`COc1ccc2c(c1OC)Cc1c-2nc(N)c(C#N)c1C1CCOC1` (stereo not given): the cytotoxicity at 10 µM was determined as 28.6%. The figure for `Cc1nnc(CCNC(=O)C2CC(=O)N(C(C)(C)C)C2)s1` (stereo not given) is -3.27%; for `NC(=O)C1CCCN(Cc2ccc(C(=O)Nc3cnns3)cc2)C1` (stereo not given) it is 13.7%. To `O=C(NCCc1cnccn1)c1ccc(S(=O)(=O)NC2CCC2)cc1` belongs 7.63%; to `COc1ccc(OC)c(C2CCN(C(=O)C3CCS(=O)(=O)CC3)C2)c1` (stereo not given), 1.21%. The figure for `COc1ccc(-n2ccc(C(=O)NCCN3CCCCC3)n2)cc1` is -2.87%; for `COc1c(CNCC(O)c2ccccc2F)c(C(C)C)nn1C` (stereo not given) it is -8.91%. With `Cc1ccc(C(O)CNC(=O)NCc2c(C)cc(C)[nH]c2=O)cc1` (stereo not given), the cytotoxicity at 10 µM is -3.9%.

Regarding `CC(C)(C)c1n[nH]c(C2CN(C(=O)C3=COCCC3)CCO2)n1` (stereo not given), the cytotoxicity at 10 µM is -5.74%. The figure for `O=C(NCCN1CCCS1(=O)=O)c1scnc1Cl` is -3.67%; for `Cn1cc(-c2nc(C(=O)N3CCCC3Cn3cccn3)cs2)cn1` (stereo not given) it is -9.25%. To `CCCc1n[nH]c(C2CN(C(=O)c3ccc(C)[nH]c3=O)CCO2)n1` (stereo not given) belongs 0.238%; to `CCOc1ccccc1C1=CCN(C(=O)C2CCN(C)C(=O)C2)CC1` (stereo not given), 2.58%; to `Cc1ccccc1C1(CNC(=O)NC(C)c2nncn2C)CC1` (stereo not given), -5.59%.

As to `COc1cc(CNCc2ccnc(N3CCOCC3)c2)cc(Cl)c1OC`, the cytotoxicity at 10 µM was -8.7%. To `Cc1c(F)cc(C(=O)O)cc1S(=O)(=O)Nc1ccc2c(c1)OCCO2` belongs -1.45%. To `c1ncn(CC2CCCN2Cc2cn3ccsc3n2)n1` (stereo not given) belongs -10.1%. To `Cc1cc(C(C)C(=O)N2CCCN(Cc3cscn3)CC2)c(C)o1` (stereo not given) belongs -1.58%.

On to `COc1ccc(-c2noc(CN3CCc4cncnc4C3)n2)cc1`, for which the cytotoxicity at 10 µM was -0.215%. For `CC(C)c1ncc2c(n1)CN(Cc1ccc(C(N)=O)cc1)CC2`, the cytotoxicity at 10 µM was -14.2%. To `CCCn1nc2c(cc1=O)CN(CC(=O)Nc1ccncc1)CC2` belongs -17.8%; to `CCc1ccsc1C(=O)N1CCN(C(=O)CC(F)(F)F)CC1`, -9.88%. To `CN(C)C(=O)CN1CCCC2(CCN(c3ccsc3)C2=O)C1` (stereo not given) belongs 9.88%.

For the molecule `Cc1ccc(CNC2CCc3[nH]c(=O)ccc3C2)cc1C` (stereo not given), the cytotoxicity at 10 µM is 0.354%. `Cc1cccc(CN2C(=O)CC[C@@H]3[C@H]2CCN3Cc2nccn2C)n1`: the cytotoxicity at 10 µM is -81.9%. The figure for `CNC(=O)COC1COC2(CCN(Cc3cccnc3OC)CC2)C1` (stereo not given) is 7.61%; for `COc1cccc(N2CC3(CCN(Cc4nccn4C)C3)CC2=O)c1` (stereo not given) it is -83%; for `Cc1cnc(C(=O)N2CC[C@H]3[C@@H]2CCC(=O)N3c2cccnc2)cn1` it is -81.9%. To `Cc1cnc(N2CC3(CCN(S(=O)(=O)C4CC4)C3)C2)nc1` belongs -109%. Consider `O=C1CO[C@@H]2CN(Cc3ccncc3)C[C@H]2N1Cc1ccncc1`, for which the cytotoxicity at 10 µM is -85%. The figure for `O=C(Cc1cccnc1)N1C[C@H]2CC[C@@H](C1)N(Cc1ccccc1)C2=O` is 7.93%.
